Laboratory results taken from ChEMBL document CHEMBL1128500, “Diamine and triamine analogs and derivatives as inhibitors of deoxyhypusine synthase: synthesis and biological activity” (J Med Chem, 1995).

Legend:
[1] = target: T1, Deoxyhypusine synthase (Rattus norvegicus, UniProt Q6AY53); test: In vitro IC50 value by measuring the inhibition of deoxyhypusine synthase.
T1 sequence (Q6AY53 whole entry): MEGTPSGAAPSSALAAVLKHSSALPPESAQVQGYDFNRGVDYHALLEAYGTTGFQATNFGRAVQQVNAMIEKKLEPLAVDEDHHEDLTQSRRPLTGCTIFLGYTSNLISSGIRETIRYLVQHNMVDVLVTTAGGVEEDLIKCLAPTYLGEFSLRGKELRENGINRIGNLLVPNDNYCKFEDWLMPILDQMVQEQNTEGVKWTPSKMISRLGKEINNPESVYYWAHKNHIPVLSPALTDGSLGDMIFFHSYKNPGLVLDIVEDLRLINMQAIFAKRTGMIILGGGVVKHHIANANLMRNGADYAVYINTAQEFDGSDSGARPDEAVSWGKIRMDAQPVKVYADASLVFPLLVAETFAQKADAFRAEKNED

[2] = target: T2, Deoxyhypusine synthase (Homo sapiens) (UniProt P49366); test: Effect on Hypusine formation in CHO cells at concentration 3 uM.; assay type: functional, cell-based; details: Cricetulus griseus
T2 sequence (whole entry): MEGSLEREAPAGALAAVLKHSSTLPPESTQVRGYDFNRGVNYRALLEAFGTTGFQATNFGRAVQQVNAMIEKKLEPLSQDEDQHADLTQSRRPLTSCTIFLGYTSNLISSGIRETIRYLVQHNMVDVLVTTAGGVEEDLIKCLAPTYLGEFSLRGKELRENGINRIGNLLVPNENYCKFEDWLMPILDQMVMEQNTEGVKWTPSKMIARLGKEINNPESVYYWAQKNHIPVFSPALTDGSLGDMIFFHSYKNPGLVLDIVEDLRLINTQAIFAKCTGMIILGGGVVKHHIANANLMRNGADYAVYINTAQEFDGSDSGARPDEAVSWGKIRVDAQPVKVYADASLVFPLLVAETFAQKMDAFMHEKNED

[3] = target: T2, Deoxyhypusine synthase (Homo sapiens); test: Effect on protein synthesis in CHO cells at concentration 3 uM.; details: Cricetulus griseus
[4] = target: T2, Deoxyhypusine synthase (Homo sapiens); test: Effect on Hypusine formation in CHO cells at concentration 10 uM.; assay type: functional, cell-based; details: Cricetulus griseus
[5] = target: T2, Deoxyhypusine synthase (Homo sapiens); test: Effect on protein synthesis in CHO cells at concentration 10 uM.; details: Cricetulus griseus
[6] = tested on: CHO; test: Effect on spermidine uptake in CHO cells at concentration 10 uM.; assay type: functional
Procedure, shortened: (§1)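 Spermidine uptake in CHO cells: total cellular radioactivity after 18 h growth with 5 μCi/mL [3H]spermidine in presence of compound, reported as percentage of untreated-cell value.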

[7] = tested on: CHO; test: Effect on spermidine uptake in CHO cells at concentration 3 uM.; assay type: functional, Cricetulus griseus; procedure, shortened: as §1
[8] = tested on: CHO; test: Growth inhibition was measured against CHO cell line; - indicates >100 uM; assay type: functional, cell-based; details: Cricetulus griseus
Procedure, shortened: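 CHO cells grown with compound for 72 h; cellular protein measured by bicinchoninic acid method as crude growth estimate (control protein rose ~16-fold over 72 h). Symbol gives compound range halving protein versus control: ++++ <0.5, +++ 0.5-1, ++ >1-10, + >10-100, - >100 μM.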

[9] = tested on: CHO; test: Effect on hypusine synthesis in CHO cells at concentration 10 uM.; assay type: functional, Cricetulus griseus

| Structure (SMILES) | IC50 [1] | Control [2] | Control [3] | Control [4] | Control [5] | Control [6] | other results |
| --- | --- | --- | --- | --- | --- | --- | --- |
| NCCCCCCNCCCCCCN | > 1000 µM | – | – | – | – | – | – |
| N=C(N)CCCCCCCCCCC(=N)N | > 1000 µM | – | – | – | – | – | – |
| N=C(N)CCCCCCCCCC(=N)N | > 1000 µM | – | – | – | – | – | – |
| NCCCCCCNCCCCCCN=C(N)N | – | 61% | 45% | 48% | 35% | 80% | – |
| N=C(N)NCCCCCNCCCCCNC(=N)N | 38 µM | 100% | 100% | 100% | 100% | 95% | – |
| NCCCCSCCCN | 235 µM | – | – | – | – | – | – |
| N=C(N)NCCCCCCCCNC(=N)N | 16.1 µM | – | – | – | – | – | – |
| N=C(N)SCCCCCCCSC(=N)N | > 1000 µM | – | – | – | – | – | – |
| N=C(N)SCCCCSC(=N)N | > 1000 µM | – | – | – | – | – | – |
| NCCCCCCCCNCCCCCCCCN=C(N)N | – | 36% | 20% | 27% | 22% | 80% | – |
| NCCCCNCCCCN=C(N)N | 0.16 µM | 7% | 88% | 3% | 93% | 28% | Control [7]: 64% |
| CCNCCCCCCCN=C(N)N | – | 76% | 34% | 36% | 28% | 95% | – |
| N=C(N)CCCCCCC(=N)N | > 1000 µM | – | – | – | – | – | – |
| N=C(N)NCCCCCCCCN | 0.55 µM | – | – | – | – | – | – |
| N=C(N)CCCCCCCCC(=N)N | > 1000 µM | – | – | – | – | – | – |
| NCCCSCCCN=C(N)N | 1.9 µM | 50% | 40% | 24% | 25% | 100% | – |
| NCCCOCCCN=C(N)N | – | 76% | 98% | 20% | 92% | 95% | – |
| N=C(N)SCCCCCSC(=N)N | > 1000 µM | – | – | – | – | – | – |
| NCCCSCCCN | 83 µM | 100% | 86% | 93% | 81% | 100% | – |

| Structure (SMILES) | IC50 [1] | Control [2] | Control [3] | Control [4] | Control [5] | Control [6] | other results |
| --- | --- | --- | --- | --- | --- | --- | --- |
| N#CCCNCCCCCCCNC(=N)N | 96 µM | – | – | – | – | – | – |
| NC(N)=NCCCCN=C(N)N [ARCAINE] | 179 µM | – | – | – | – | – | – |
| N=C(N)NCCCCNCCCCNC(=N)N | 3.2 µM | 100% | 100% | 100% | 100% | 85% | – |
| N=C(N)SCCCCCCCCSC(=N)N | > 1000 µM | – | – | – | – | – | – |
| N=C(N)NCCCCCCCNC(=N)N | 3.4 µM | – | – | – | – | – | – |
| N=C(N)NCCCNCCCNC(=N)N | 182 µM | 98% | 80% | 100% | – | 95% | Growth inhibition [8]: Not toxic |
| N=C(N)NCCCCCCN | 132 µM | – | – | – | – | – | – |
| NCCCCCCCCNCCCCCCCCN | 116 µM | – | – | – | – | – | – |
| N=C(N)NCCCCSCCCNC(=N)N | 48 µM | – | – | – | – | – | – |
| N=C(N)NCCCCCCCNCCCCCCCNC(=N)N | 0.08 µM | 90% | 88% | 74% | 67% | 95% | – |
| N=C(N)NCCCCCCNCCCCCCN | 74 µM | – | – | – | – | – | – |
| N=C(N)NCCCCCCCN | 0.03 µM | 0% | 62% | – | 50% | – | Control [7]: 100% |
| N=C(N)NCCCCCCCCNCCCCCCCCNC(=N)N [IMINOCTADIENE] | 3.5 µM | 100% | 100% | 100% | 84% | 95% | – |
| NCCCOCCCN | 13 µM | 100% | 100% | 100% | 85% | 100% | – |
| N=C(N)NCCCCCCNCCCCCCNC(=N)N | 40 µM | 96% | 93% | 100% | 87% | 95% | – |
| N=C(N)CCCCCCCC(=N)N | 120 µM | – | – | – | – | – | – |
| NCCCCCN=C(N)N | 29 µM | – | – | – | – | – | – |
| N=C(N)NCCCOCCCNC(=N)N | 8 µM | 100% | 100% | 100% | – | 100% | Control [9]: 100% |
| N=C(N)NCCCCCCNC(=N)N | 112 µM | – | – | – | – | – | – |

| Structure (SMILES) | IC50 [1] | Control [2] | Control [3] | Control [4] | Control [5] | Control [6] | other results |
| --- | --- | --- | --- | --- | --- | --- | --- |
| NCCCNOCCCN | 385 µM | – | – | – | – | – | – |
| N=C(N)NCCCCN [AGMATINE] | 156 µM | – | – | – | – | – | – |
| NCCCCCNCCCCCN | > 1000 µM | – | – | – | – | – | – |
| NCCCCCNCCCCCN=C(N)N | 100 µM | – | 80% | 92% | 65% | 74% | – |
| N=C(N)NCCCNCCCN | 1.2 µM | – | – | – | – | – | – |
| N=C(N)CCCCCC(=N)N | > 1000 µM | – | – | – | – | – | – |
| CCNCCCCCCCN | 275 µM | – | – | – | – | – | Growth inhibition [8]: Not toxic |
| NCCCNCCCN [NORSPERMIDINE] | 41 µM | – | – | – | – | – | – |
| N=C(N)NCCCSCCCNC(=N)N | 21 µM | 100% | 100% | 74% | 60% | 81% | – |
| NCCCCCCCNCCCCCCCN | 63 µM | – | – | – | – | – | – |
| N=C(N)NCCCCCCCCNCCCCCCCCN | 13 µM | – | – | – | – | – | – |
| N=C(N)NCCCOCCCN | 0.7 µM | – | – | – | – | – | – |
| NCCCCCCCNCCCCCCCN=C(N)N | – | 34% | 24% | 22% | 20% | 65% | – |
| [H]/N=C(/N)NCCCCCNC(=N)N | 6.8 µM | – | – | – | – | – | – |
| CCNCCCCCCCNC(=N)N | 9 µM | – | – | – | – | – | – |
| N=C(N)SCCCCCCSC(=N)N | 780 µM | – | – | – | – | – | – |
| NCCCCNCCCCN | 556 µM | – | – | – | – | – | Growth inhibition [8]: Not toxic |
| NCCCNCCCN=C(N)N | – | 50% | 77% | 23% | 75% | 34% | Control [7]: 76% |
| N=C(N)NCCCCCCCNCCCCCCCN | 0.3 µM | – | – | – | – | – | – |
